Reference: ChEMBL document CHEMBL2375244 (J Med Chem, 2013)
Activity calls are given as the source filed them. The rule behind the calls is not given here.

What was measured:
[1] = test system: MDA-MB-231; assay: Cytotoxicity against human MDA-MB-231 cells after 72 hrs by resazurin/resorufin-based fluorescence assay; type: functional, cell-based; conditions: MDA-MB-231, 72 h
[2] = target: Cyclin-dependent kinase 1/cyclin B1 (Homo sapiens) (UniProt P06493+P14635); assay: Inhibition of human CDK1/Cyclin B at 0.1 uM incubated for 15 mins prior to substrate addition measured after 90 mins by P33-radiolabeled assay relative to control; type: protein-complex assay
[3] = target: Cyclin-dependent kinase 2/cyclin E1 (Homo sapiens) (UniProt P24864+P24941); assay: Inhibition of human CDK2/Cyclin E at 0.1 uM incubated for 15 mins prior to substrate addition measured after 90 mins by P33-radiolabeled assay relative to control; type: protein-complex assay
[4] = target: CDK2/Cyclin A2 (Homo sapiens, UniProt P24941); assay: Inhibition of CDK2/Cyclin A (unknown origin)-mediated phosphorylation of peptide substrate incubated for 15 mins prior to substrate addition measured after 90 mins by P33-radiolabeled assay; type: protein-complex assay
[5] = target: Cyclin-dependent kinase 4/cyclin D1 (Homo sapiens) (UniProt P11802+P24385); assay: Inhibition of human CDK4/Cyclin D1 at 0.1 uM incubated for 15 mins prior to substrate addition measured after 90 mins by P33-radiolabeled assay relative to control; type: protein-complex assay
[6] = target: Cyclin-dependent kinase 2 (Homo sapiens) (UniProt P24941); assay: Inhibition of CDK2-mediated Rb phosphorylation at Ser 807/811 in human A673 cells at 0.25 uM after 24 hrs by immunoblotting analysis; type: cell-based
Procedure, shortened: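 Asynchronously growing A-673 cells at ~70% confluence were exposed for 24 h to increasing concentrations, then lysed. 50 μg protein per lane on 10% SDS-PAGE, transferred to nitrocellulose. Phospho-Rb Ser807/811 antibody, with β-actin as loading control, detected with fluorescent secondary antibodies on an infrared scanner.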

[7] = test system: SW872; assay: Cytotoxicity against human SW872 cells after 72 hrs by resazurin/resorufin-based fluorescence assay; type: functional, cell-based; conditions: SW872, 72 h
[8] = Cytotoxicity against human MDA-MB-436 cells after 72 hrs by resazurin/resorufin-based fluorescence assay; type: functional, cell-based; conditions: MDA-MB-436, 72 h
[9] = target: CDK2/Cyclin A2 (Homo sapiens) (UniProt P24941+P20248); assay: Inhibition of human CDK2/Cyclin A at 0.1 uM incubated for 15 mins prior to substrate addition measured after 90 mins by P33-radiolabeled assay relative to control; type: protein-complex assay
[10] = target: CDK2/Cyclin A1 (Homo sapiens) (UniProt P24941+P78396); assay: Inhibition of human CDK2/Cyclin A1 at 0.1 uM incubated for 15 mins prior to substrate addition measured after 90 mins by P33-radiolabeled assay relative to control; type: protein-complex assay
[11] = target: CDK9/Cyclin K (Homo sapiens) (UniProt P50750+O75909); assay: Inhibition of human CDK9/Cyclin K at 0.1 uM incubated for 15 mins prior to substrate addition measured after 90 mins by P33-radiolabeled assay relative to control; type: protein-complex assay
Procedure, shortened: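 Kinome profiling (339-kinase panel) by a contract lab using a P33-radiolabel assay. Each kinase was tested at a single compound concentration of 0.1 μM, in duplicate, with ATP at 10 μM.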

[12] = target: CDK6/cyclin D1 (Homo sapiens) (UniProt P24385+Q00534); assay: Inhibition of human CDK6/Cyclin D1 at 0.1 uM incubated for 15 mins prior to substrate addition measured after 90 mins by P33-radiolabeled assay relative to control; type: protein-complex assay
[13] = target: CDK1/Cyclin A (Homo sapiens, UniProt P06493); assay: Inhibition of CDK1/Cyclin A (unknown origin)-mediated phosphorylation of peptide substrate incubated for 15 mins prior to substrate addition measured after 90 mins by P33-radiolabeled assay; type: protein-complex assay
[14] = target: CDK4/Cyclin D3 (Homo sapiens) (UniProt P11802+P30281); assay: Inhibition of human CDK4/Cyclin D3 at 0.1 uM incubated for 15 mins prior to substrate addition measured after 90 mins by P33-radiolabeled assay relative to control; type: protein-complex assay
[15] = test system: U-266; assay: Cytotoxicity against human U266 cells after 72 hrs by resazurin/resorufin-based fluorescence assay; type: functional, cell-based; conditions: U-266, 72 h
[16] = target: Mitogen-activated protein kinase 15 (Homo sapiens) (UniProt Q8TD08); assay: Inhibition of human ERK7 at 0.1 uM incubated for 15 mins prior to substrate addition measured after 90 mins by P33-radiolabeled assay relative to control
[17] = target: CDK2/Cyclin A1 (Homo sapiens, UniProt P24941); assay: Inhibition of CDK2/Cyclin A1 (unknown origin)-mediated phosphorylation of peptide substrate incubated for 15 mins prior to substrate addition measured after 90 mins by P33-radiolabeled assay; type: protein-complex assay
[18] = test system: A673; assay: Induction of apoptosis in human A673 cells assessed as caspase-3 activation after 24 hrs by luminescence assay; type: functional, cell-based; conditions: A673, 24 h
Procedure, shortened: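 Caspase-3/7 activation measured with a Caspase-Glo 3/7 luminescent assay. Cells were plated as for the high-throughput viability assay and exposed for 24 h to serial dilutions. EC50 was obtained from the dose-response.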

[19] = target: Glycogen synthase kinase-3 alpha (Homo sapiens) (UniProt P49840); assay: Inhibition of human GSK3alpha at 0.1 uM incubated for 15 mins prior to substrate addition measured after 90 mins by P33-radiolabeled assay relative to control
[20] = target: CDK1/Cyclin A (Homo sapiens) (UniProt P06493+P20248); assay: Inhibition of human CDK1/Cyclin A at 0.1 uM incubated for 15 mins prior to substrate addition measured after 90 mins by P33-radiolabeled assay relative to control; type: protein-complex assay
[21] = target: CDK1/Cyclin E (Homo sapiens) (UniProt P06493+P24864); assay: Inhibition of human CDK1/Cyclin E at 0.1 uM incubated for 15 mins prior to substrate addition measured after 90 mins by P33-radiolabeled assay relative to control; type: protein-complex assay
[22] = target: Cyclin-dependent kinase 5/CDK5 activator 1 (Homo sapiens, UniProt Q00535); assay: Inhibition of CDK5/P25 (unknown origin)-mediated phosphorylation of peptide substrate incubated for 15 mins prior to substrate addition measured after 90 mins by P33-radiolabeled assay; type: protein-complex assay
[23] = target: Cyclin-dependent kinase 5/CDK5 activator 1 (Homo sapiens) (UniProt Q00535+Q15078); assay: Inhibition of human CDK5/P35 at 0.1 uM incubated for 15 mins prior to substrate addition measured after 90 mins by P33-radiolabeled assay relative to control; type: protein-complex assay
[24] = target: Serine/threonine-protein kinase TAO1 (Homo sapiens) (UniProt Q7L7X3); assay: Inhibition of human TAO1 at 0.1 uM incubated for 15 mins prior to substrate addition measured after 90 mins by P33-radiolabeled assay relative to control
[25] = target: CDK9/Cyclin K (Homo sapiens, UniProt P50750); assay: Inhibition of CDK9/Cyclin K (unknown origin)-mediated phosphorylation of peptide substrate incubated for 15 mins prior to substrate addition measured after 90 mins by P33-radiolabeled assay; type: protein-complex assay
Procedure, shortened: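 Radiometric (P33) kinase assay run by a contract lab on CDK–cyclin complexes. Inhibitor tested in duplicate at 0.05 nM to 1000 nM with ATP at 10 μM. […] For the in-house assays, IC50 was obtained by Hill-equation fitting.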

[26] = test system: SK-ES1; assay: Cytotoxicity against human SK-ES-1 cells after 72 hrs by resazurin/resorufin-based fluorescence assay; type: functional, cell-based; conditions: SK-ES1, 72 h

Chain of Cyclin-dependent kinase 1/cyclin B1 (Homo sapiens) (P06493 whole entry, looked up): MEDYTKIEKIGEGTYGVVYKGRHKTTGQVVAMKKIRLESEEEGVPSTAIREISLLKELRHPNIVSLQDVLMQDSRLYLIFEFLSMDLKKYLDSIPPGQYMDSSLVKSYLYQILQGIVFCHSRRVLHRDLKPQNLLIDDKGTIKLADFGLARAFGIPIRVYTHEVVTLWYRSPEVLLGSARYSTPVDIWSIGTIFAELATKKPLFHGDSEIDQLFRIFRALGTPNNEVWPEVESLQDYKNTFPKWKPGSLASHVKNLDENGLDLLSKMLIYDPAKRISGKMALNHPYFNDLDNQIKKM
Chain of Cyclin-dependent kinase 1/cyclin B1 (Homo sapiens) (P14635 whole entry, looked up): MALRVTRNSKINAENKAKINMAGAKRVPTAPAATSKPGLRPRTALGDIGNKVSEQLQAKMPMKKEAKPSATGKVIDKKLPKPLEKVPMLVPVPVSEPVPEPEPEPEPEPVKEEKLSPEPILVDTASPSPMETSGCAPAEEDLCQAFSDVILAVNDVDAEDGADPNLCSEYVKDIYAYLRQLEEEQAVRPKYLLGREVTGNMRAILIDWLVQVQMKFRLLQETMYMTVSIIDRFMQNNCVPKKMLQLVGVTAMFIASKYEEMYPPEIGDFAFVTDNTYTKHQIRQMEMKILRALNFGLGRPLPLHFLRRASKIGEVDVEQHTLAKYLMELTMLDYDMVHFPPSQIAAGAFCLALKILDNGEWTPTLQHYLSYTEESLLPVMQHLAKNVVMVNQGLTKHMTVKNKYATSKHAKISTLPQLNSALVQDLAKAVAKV
Chain of CDK1/Cyclin E (Homo sapiens) (P06493 whole entry, looked up): as the sequence (P06493 whole entry, looked up) above
Chain of CDK1/Cyclin E (Homo sapiens) (P24864 whole entry, looked up): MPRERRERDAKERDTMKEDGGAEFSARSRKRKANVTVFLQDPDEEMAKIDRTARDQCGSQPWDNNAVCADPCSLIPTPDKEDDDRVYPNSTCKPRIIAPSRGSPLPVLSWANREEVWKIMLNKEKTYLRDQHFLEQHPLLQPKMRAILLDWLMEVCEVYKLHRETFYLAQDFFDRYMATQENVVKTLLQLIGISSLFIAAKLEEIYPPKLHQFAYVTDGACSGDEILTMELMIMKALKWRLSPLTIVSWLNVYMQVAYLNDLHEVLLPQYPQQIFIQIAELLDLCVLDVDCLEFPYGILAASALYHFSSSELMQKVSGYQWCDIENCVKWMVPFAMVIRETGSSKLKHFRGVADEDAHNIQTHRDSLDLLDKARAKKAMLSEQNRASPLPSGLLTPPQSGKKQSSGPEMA
Chain of CDK1/Cyclin A (P06493 whole entry): as the sequence (P06493 whole entry, looked up) above
Chain of CDK1/Cyclin A (P20248 whole entry, further chain): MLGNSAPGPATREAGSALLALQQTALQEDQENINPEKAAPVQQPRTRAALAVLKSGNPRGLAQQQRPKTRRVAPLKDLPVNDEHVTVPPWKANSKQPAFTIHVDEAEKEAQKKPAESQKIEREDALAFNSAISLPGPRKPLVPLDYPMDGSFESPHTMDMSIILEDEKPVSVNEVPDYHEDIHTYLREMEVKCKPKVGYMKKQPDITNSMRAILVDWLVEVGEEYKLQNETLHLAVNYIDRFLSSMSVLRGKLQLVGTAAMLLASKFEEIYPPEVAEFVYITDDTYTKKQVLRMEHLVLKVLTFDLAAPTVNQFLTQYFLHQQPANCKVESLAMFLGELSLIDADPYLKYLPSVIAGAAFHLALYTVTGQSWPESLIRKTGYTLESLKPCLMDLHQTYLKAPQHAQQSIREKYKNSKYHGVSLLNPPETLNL
Chain of CDK1/Cyclin A (Homo sapiens) (P06493 whole entry, looked up): as the sequence (P06493 whole entry, looked up) above
Chain of CDK1/Cyclin A (Homo sapiens) (P20248 whole entry, looked up): as the sequence (P20248 whole entry, further chain) above
Chain of Cyclin-dependent kinase 5/CDK5 activator 1 (Q00535 whole entry): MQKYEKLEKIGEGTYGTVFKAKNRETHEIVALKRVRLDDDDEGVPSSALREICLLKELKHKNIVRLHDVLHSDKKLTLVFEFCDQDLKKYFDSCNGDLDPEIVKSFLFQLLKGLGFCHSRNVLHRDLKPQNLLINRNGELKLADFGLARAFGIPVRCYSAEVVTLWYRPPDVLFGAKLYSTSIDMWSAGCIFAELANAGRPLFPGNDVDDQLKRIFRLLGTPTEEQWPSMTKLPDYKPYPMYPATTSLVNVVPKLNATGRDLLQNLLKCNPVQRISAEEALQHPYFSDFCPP
Chain of Cyclin-dependent kinase 5/CDK5 activator 1 (Q15078 whole entry, further chain): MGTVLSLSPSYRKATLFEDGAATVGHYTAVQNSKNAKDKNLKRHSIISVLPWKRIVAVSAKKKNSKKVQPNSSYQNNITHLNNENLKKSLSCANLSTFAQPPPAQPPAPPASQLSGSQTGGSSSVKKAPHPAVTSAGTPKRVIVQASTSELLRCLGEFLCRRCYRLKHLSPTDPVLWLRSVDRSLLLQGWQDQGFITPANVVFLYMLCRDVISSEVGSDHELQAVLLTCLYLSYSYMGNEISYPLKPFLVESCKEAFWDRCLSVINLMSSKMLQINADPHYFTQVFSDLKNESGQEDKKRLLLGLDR
Chain of Cyclin-dependent kinase 5/CDK5 activator 1 (Homo sapiens) (Q00535 whole entry): as the sequence (Q00535 whole entry) above
Chain of Cyclin-dependent kinase 5/CDK5 activator 1 (Homo sapiens) (Q15078 99-307 partner limits assumed): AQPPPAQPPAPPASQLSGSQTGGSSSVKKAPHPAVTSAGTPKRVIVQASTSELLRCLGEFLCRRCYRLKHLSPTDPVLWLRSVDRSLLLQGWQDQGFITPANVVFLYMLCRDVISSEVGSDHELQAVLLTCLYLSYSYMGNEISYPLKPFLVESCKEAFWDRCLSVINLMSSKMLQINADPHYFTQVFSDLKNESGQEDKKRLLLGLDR
Chain of Glycogen synthase kinase-3 alpha (Homo sapiens) (P49840 2-483 limits assumed): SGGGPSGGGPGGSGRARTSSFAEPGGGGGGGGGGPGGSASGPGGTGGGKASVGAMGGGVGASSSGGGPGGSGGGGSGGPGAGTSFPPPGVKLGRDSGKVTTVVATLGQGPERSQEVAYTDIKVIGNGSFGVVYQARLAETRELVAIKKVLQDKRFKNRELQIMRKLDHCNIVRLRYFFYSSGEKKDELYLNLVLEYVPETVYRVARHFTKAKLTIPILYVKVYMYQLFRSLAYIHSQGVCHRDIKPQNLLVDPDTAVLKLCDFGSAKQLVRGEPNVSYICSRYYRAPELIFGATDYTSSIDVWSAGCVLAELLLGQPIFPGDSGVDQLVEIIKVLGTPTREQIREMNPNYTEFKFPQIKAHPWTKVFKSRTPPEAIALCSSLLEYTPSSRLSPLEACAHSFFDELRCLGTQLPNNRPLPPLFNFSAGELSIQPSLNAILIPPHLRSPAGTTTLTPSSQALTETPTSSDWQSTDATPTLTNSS
Chain of Mitogen-activated protein kinase 15 (Homo sapiens) (Q8TD08 whole entry): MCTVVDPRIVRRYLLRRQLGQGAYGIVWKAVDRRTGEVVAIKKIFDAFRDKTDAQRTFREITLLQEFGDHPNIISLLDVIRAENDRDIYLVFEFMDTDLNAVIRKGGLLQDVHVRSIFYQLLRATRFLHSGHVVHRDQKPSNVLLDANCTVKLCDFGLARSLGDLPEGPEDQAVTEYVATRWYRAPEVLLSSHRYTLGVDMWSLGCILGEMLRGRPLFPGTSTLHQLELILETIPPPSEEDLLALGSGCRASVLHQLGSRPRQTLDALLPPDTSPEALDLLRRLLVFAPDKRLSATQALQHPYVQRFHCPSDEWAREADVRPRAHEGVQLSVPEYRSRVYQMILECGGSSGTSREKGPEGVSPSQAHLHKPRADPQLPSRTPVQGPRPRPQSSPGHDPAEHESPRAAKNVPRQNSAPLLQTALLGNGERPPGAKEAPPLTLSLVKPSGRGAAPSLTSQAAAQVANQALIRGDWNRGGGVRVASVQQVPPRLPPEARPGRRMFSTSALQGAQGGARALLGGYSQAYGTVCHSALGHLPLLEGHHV

inhibition [2]: 90%
inhibition [3]: 90%
IC50 [4]: 1.1 nM
inhibition [5]: 80%
inhibition [6]: Active
inhibition [9]: 90%
inhibition [10]: 90%
inhibition [11]: 80%
inhibition [12]: 80%
IC50 [13]: 7.6 nM
inhibition [14]: 80%
IC50 [17]: 1.8 nM
EC50 [18]: 410 nM
inhibition [19]: 75%
inhibition [20]: 70%
inhibition [21]: 80%
IC50 [22]: 1.5 nM
inhibition [23]: 90%
inhibition [24]: 60%
IC50 [25]: 13 nM
Structure (SMILES): Nc1nc(Nc2ccc(S(N)(=O)=O)cc2)sc1C(=O)c1ccccc1[N+](=O)[O-]
IC50 [1]: 1500 nM
IC50 [7]: 6900 nM
IC50 [8]: 2000 nM
IC50 [15]: 1800 nM
inhibition [16]: 70%
IC50 [26]: 560 nM
